# RGS4 inh = RGS4 inhibitors, primary screen, cell-based, HEK293 M3R inducible RGS4, calcium flux; Fluo-4 calcium flux; hits give high values; triggered by carbachol at its EC20; 310,000 tested, 0.45% active; B-score at 10 µM; Regulator of G-protein signaling 4 (Homo sapiens), P49798;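 active means B-score, a plate-corrected calcium signal, over three deviations above library mean, with baseline fluorescence within five deviations of library mean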;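 further: RGS4 expression induced by doxycycline in cells with stable M3 receptor; B-score is computed from the integrated fluorescence ratio over baseline after carbachol; higher B-score means a larger calcium signal and so more RGS4 inhibition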
# Target sequence (P49798 whole entry, looked up): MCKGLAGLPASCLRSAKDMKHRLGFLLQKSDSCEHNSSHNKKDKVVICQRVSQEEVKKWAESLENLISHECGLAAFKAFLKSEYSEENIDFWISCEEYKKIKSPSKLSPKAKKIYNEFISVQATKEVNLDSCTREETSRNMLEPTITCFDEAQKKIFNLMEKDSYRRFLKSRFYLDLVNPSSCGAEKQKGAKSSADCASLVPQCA
# MrgX1 antag = antagonists of human MrgX1 receptor, primary screen, HEK293 cells, Fluo-4 calcium flux; BAM8-22 antagonism; hits give low values; Mas-related G-protein coupled receptor member X1 (Homo sapiens), Q96LB2; B-score at 10 µM; AID 588676, 2011; 310,000 tested, 1.3% active;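 active means calcium-response B-score plate-corrected more than 3 library SD below zero, starting fluorescence within 5 deviations, no agonist response on first addition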;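 further: peak minus trough fluorescence over baseline after final BAM8-22 challenge near maximal dose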
# Target sequence (Q96LB2 whole entry, looked up): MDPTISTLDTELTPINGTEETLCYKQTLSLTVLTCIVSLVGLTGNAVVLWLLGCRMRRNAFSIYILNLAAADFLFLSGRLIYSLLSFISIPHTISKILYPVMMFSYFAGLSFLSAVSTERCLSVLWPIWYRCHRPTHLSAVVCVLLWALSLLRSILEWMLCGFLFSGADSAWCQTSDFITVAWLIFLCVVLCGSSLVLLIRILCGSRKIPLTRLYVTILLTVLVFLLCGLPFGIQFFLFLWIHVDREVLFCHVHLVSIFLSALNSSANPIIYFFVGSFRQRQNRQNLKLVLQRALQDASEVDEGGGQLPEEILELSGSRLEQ
# MrgX1 ag = agonists of human MrgX1 receptor, primary screen, HEK293 cells, Fluo-4 calcium flux; 310,000 tested, 0.44% active; Fluo-4 calcium fluorescence, agonist mode; hits give high values; AID 588627, 2011; Mas-related G-protein coupled receptor member X1 (Homo sapiens), Q96LB2; B-score at 10 µM;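 active means calcium response B-score plate-corrected fluorescence ratio at least 3 library SD, with starting fluorescence B-score inside 5 SD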
#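 Material: MrgX1-expressing HEK293 cells / Dosing: compound as first of three additions / Incubation: overnight seeding, then 1 h dark dye loading / Signal: Fluo-4 NW calcium fluorescence / Evaluation: B-scored fluorescence response ratio / Benchmarks: positive and negative control wells on each plate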
# RGS4 act = RGS4 potentiators or activators, primary screen, cell-based, HEK293 M3R inducible RGS4, calcium flux. carbachol calcium flux Fluo4; hits give low values. B-score at 10 µM. 310,000 tested, 0.92% active;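 active means B-score of the integrated calcium signal more than 4 SD below the library mean, with starting fluorescence not abnormally high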;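 further: negative B-score means reduced calcium response which marks RGS4 activation or potentiation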
#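 Assay system: Inducible-RGS4 HEK293 cells carrying M3 receptor | Schedule: Compound preincubation 20 min at room temperature before agonist | Signal: Kinetic calcium fluorescence imaging with Fluo4-AM dye, 2 µM | Read-out basis: B score from integrated fluorescence ratio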
# MrgX1 PAM = positive allosteric modulators of MrgX1, primary screen, HEK293 cells, Fluo-4 calcium flux; Mas-related G-protein coupled receptor member X1 (Homo sapiens), Q96LB2; FDSS; hits give high values; B-score at 10 µM; 310,000 tested, 0.63% active; AID 588675, 2011;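 active means plate-corrected calcium response at least 3 library SD above typical, normal starting fluorescence, not activating the receptor alone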;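 further: compound read alongside a low EC10 to EC30 dose of BAM8-22 agonist; peak minus trough fluorescence over baseline measured at the second addition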
# Hits are given with their value; - = inactive; . = no result shown. Only some compounds are listed: those with a hit (about 3.5% of all), similar ones and a draw of the others.
SMILES,RGS4 inh,MrgX1 antag,MrgX1 ag,RGS4 act,MrgX1 PAM
COc1ccc(-c2nnc(-c3cc4c(ccc5ccccc54)oc3=O)o2)cc1,-,-,-,-9,-
O=C(c1ccco1)N(CCC(c1ccccc1)c1ccco1)Cc1ccco1 (configuration not stated),-,-6.4,-,-,-
Cc1ccc(CN2CCN(Cc3ccccc3)C(CCO)C2)s1 (configuration not stated),-,-,-,-,-
O=C(N/N=C/c1cc(Cl)cc([N+](=O)[O-])c1O)c1cc(-c2ccccn2)nc2ccccc12,-,-5.5,-,-,-
CCCNC(=O)CN(C)CC(=O)Nc1ccccc1C#N,-,-,-,-,-
CCN1CCN(c2ncnc3scc(-c4ccc(C)cc4)c23)CC1,-,-,-,-,-
COCc1cc(C)nc2sc(C(=O)Nc3ccc(OC)cc3)c(N)c12,-,-,-,-,-
CC1(c2nnc(-c3ccc(Cl)cc3)o2)CC(c2c(Cl)cccc2Cl)=NO1 (configuration not stated),-,-,-,-9.2,-
CCCCn1c(=O)c(C(=O)OCC)c(O)c2ccccc21,-,-,-,-,-
O=C(CN1CCCCCC1)N1c2ccccc2C=Cc2ccccc21,-,-,-,-7.6,-
COc1ccccc1OC(C)C(=O)Nc1nc(-c2ccc(S(=O)(=O)N3CCOCC3)cc2)cs1 (configuration not stated),-,-,-,-,-
Clc1ccccc1/C=N/c1cc(-c2ccccc2)nn1-c1ccccc1,-,-4.92,-,-,-
COc1cc(NC(=O)CCCn2c(=S)[nH]c3ccccc3c2=O)cc(OC)c1OC,-,-,-,-,-
Cc1nn(-c2ccc([N+](=O)[O-])cc2)c2c1C(c1cccc(Br)c1)N1C(=N2)C(=O)Nc2ccccc21 (configuration not stated),-,-5.8,-,-,-
CCN(CC)CCN(C)C(=O)CCc1nnc(-c2ccc(C)s2)o1,-,-6.6,-,-,-
CCN1CCN(Cc2c(O)ccc3c2O/C(=C\C=C\c2ccccc2OC)C3=O)CC1,-,-,-,-,-
CN1C(=O)C(O)(CC(=O)/C=C\c2ccc3c(c2)OCO3)c2ccccc21 (configuration not stated),-,-5.38,-,-,-
Cc1cnc(CN(C)C(=O)c2ccc3oc(Cc4ccc(Cl)cc4)nc3c2)[nH]1,-,-,-,-7.18,-
O=c1cc(-c2ccccc2)c2cc(Cl)c(O)c(CN3CCOCC3)c2o1,-,-,-,-,9.79
Nc1c(S(=O)(=O)c2cccc(Cl)c2)c2nc3ccccc3nc2n1/N=C/c1ccc(O)c(O)c1,16,-,-,-,-
Cc1cc(C)n(-c2nnc(C)n2/N=C/c2ccccc2O)n1,-,-,-,-,-
COc1ccc(NC(=O)N2CCCC2C(=O)Nc2ccc(C)cc2)cc1 (configuration not stated),-,-,-,-,-
Cc1cc(C)c2oc(C(=O)N(Cc3ccccc3)C3CCS(=O)(=O)C3)cc(=O)c2c1 (configuration not stated),-,-,-,-,-
COc1ccc2noc3c2c1C(=O)c1ccccc1-3,-,-,-,-7.2,-
O=c1c(F)cn(C2CCCO2)c(=O)n1Cc1c(F)cccc1Cl (configuration not stated),-,-,-,-,-
SMILES,RGS4 inh,MrgX1 antag,MrgX1 ag,RGS4 act,MrgX1 PAM
Cc1cc(Br)ccc1OCCCCN1CCCCC1,-,-,-,-7,-
CCn1c(SCC(=O)Nc2nc(C)c(C)s2)nc2cccnc21,-,-,-,-,-
CC(=O)c1cc(OC(=O)c2ccncc2)ccc1OC(=O)c1ccncc1,-,-,-,-,-
CC1CN(c2nc3ccccc3nc2SCC(=O)Nc2cccc(C(F)(F)F)c2)CC(C)O1 (configuration not stated),-,-,-,-7.6,-
COCCCNC(=O)c1cccn2c(=O)c3cc4ccccc4cc3nc12,-,-8.5,-,-,-
COCCn1c(C)cc(C(=O)COC(=O)c2ccc([N+](=O)[O-])o2)c1C,-,-,-,-,-
CCn1c(=O)c(C(=O)Nn2c(C)nc3ccccc3c2=O)c(O)c2ccccc21,-,-,-,-,-
CN(CC(=O)Nc1cccc2c1CCCC2)S(=O)(=O)c1ccccc1,-,-,-,-,-
Cc1cc(C)c2c(c1)C(=O)/C(=C/c1ccc(C(=O)O)cc1)CC2,-,-,-,-,16
COC(=O)c1ccccc1CON1C(=O)C(C)(C)N(OCc2ccccc2C(=O)OC)C(=O)C1(C)C,-,-8.1,-,-,-
O=C(O)c1cc(-c2ccc3c(c2)OCCO3)n[nH]1,-,-,-,-,-
NC(=S)Nc1cccc(Cl)c1,-,-,-,-,-
CCC(CC)C(=O)Nc1cc(=O)n(C)c(=O)n1C,-,-,-,-,-
O=C(c1ccc([N+](=O)[O-])s1)N1CCc2ccccc21,-,-,-,-,-
CCCC(=O)Nc1nc(-c2ccc(OC)cc2)cs1,-,-,-,-,-
CC1CCN(c2cc(C#N)c(C#N)cc2[N+](=O)[O-])CC1,-,-,-,-,11
CCOC(=O)c1ccc(NC(=O)N2CCN(c3ccccn3)CC2)cc1,-,-,-,-7.1,-
Cc1ccccc1C(=O)N/N=C/c1ccc([N+](=O)[O-])s1,-,-,-,-,-
Cc1[nH]n(-c2ccccc2)c(=O)c1C(c1ccccc1[N+](=O)[O-])C(C#N)C#N (configuration not stated),-,-,36,-,-
COc1cc(/C=C2\C(=N)N3N=CSC3=NC2=O)ccc1OS(=O)(=O)c1ccccc1[N+](=O)[O-],-,-,38.7,-,-
COCC(C)NS(=O)(=O)c1ccccc1 (configuration not stated),-,-,-,-,-
Cc1ccc(OCCCC(=O)Nc2ccc(S(N)(=O)=O)cc2)cc1,-,-,-,-,-
O=C(Cc1ccc(F)cc1)Nc1nc(-c2ccc(F)c(F)c2)cs1,-,-,-,-,-
O=c1sc2ccccc2c(N2CCCC2)c1[N+](=O)[O-],-,-,-,-,-
O=C(NC(=S)Nc1ccc(CN2CCCCC2)cc1)c1cccc(OCc2ccccc2)c1,-,-,-,-7.5,-
CC(NC(=O)/C=C/c1ccco1)c1nc2ccccc2n1Cc1ccccc1F (configuration not stated),-,-5.3,-,-,-

# Screening data from PubChem.
